ChEMBL document CHEMBL1123481, “Structure-activity relationships of (arylalkyl)imidazole anticonvulsants: comparison of the (fluorenylalkyl)imidazoles with nafimidone and denzimol” (J Med Chem, 1986)
Calls of active or inactive are those of the source. The rule behind the calls is not given here.

How the values were obtained:
Mus musculus [1] = assay: Effective dose in mice by horizontal screen assay (administered orally); No effect at highest dose of 400 mg/kg; type: functional, organism-based; set-up: dose 400 mg/kg
Procedure, shortened: (§1)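 Fasted, pre-trained male CF1 mice (20–25 g) were dosed orally across a range of doses, given as a suspension in 5% acacia/water. Each mouse was placed on a 13 cm square wire screen, and the screen was rotated 180°. The score was return to the top within 1 min. Time of peak effect was scanned at 0.5–4 h. Each compound was then retested at that time with at least 4 doses and 12 mice per dose.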

Mus musculus [2] = species: Mus musculus; assay: Compound was tested for time to peak anticonvulsant effect (TPE); type: functional
Procedure, shortened: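 Time to peak effect after oral dosing in 5% acacia/water was estimated by testing mice at 0.5, 1, 2, 3 and 4 h posttreatment in the MES and horizontal screen tests.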

Mus musculus [3] = assay: Effective dose in mice by pentylenetetrazole assay (administered subcutaneously); No effect at highest dose of 400 mg/kg; type: functional, organism-based; set-up: dose 400 mg/kg
Procedure, shortened: (§2)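 Test compound was given orally to mice. At its previously determined time of peak effect, pentylenetetrazole (110 mg/kg in water, 10 mL/kg) was injected sc into the neck skin fold. Mice were watched for 15 min for presence or absence of a clonic seizure. Where protection was bell-shaped, the value is the dose giving maximum protection.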

Mus musculus [4] = assay: Effective dose in mice by horizontal screen assay (administered orally); type: functional; settings: po; procedure, shortened: as §1
Mus musculus [5] = assay: Effective dose in mice by pentylenetetrazole assay (administered subcutaneously); type: functional; settings: sc; procedure, shortened: as §2
Mus musculus [6] = species: Mus musculus; assay: Potentiation of hexobarbital-induced sleeping time in mice; type: functional
Procedure, shortened: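 Groups of 10 fasted mice received compound orally at 10 mg/kg in 5% acacia/water (10 mL/kg). At the compound's time of peak effect they were given hexobarbital 100 mg/kg ip, solubilized with stoichiometric NaOH. Sleeping time, measured as loss of righting reflex, was recorded to the nearest minute. Values are mean ± SEM.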

Mus musculus [7] = assay: Compound was tested for effective dose in mice by pentylenetetrazole assay (administered subcutaneously); No effect at highest dose of 100 mg/kg; type: functional, organism-based; set-up: dose 100 mg/kg; procedure, shortened: as §2
Mus musculus [8] = assay: Effective dose in mice by maximal electroshock assay, administered orally; type: functional; settings: po
Procedure, shortened: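 Mice were dosed orally across a range of doses, given in 5% acacia/water. Time of peak effect was found by shocking at 0.5, 1, 2, 3 and 4 h. Corneal electroshock was 40 mA, 0.1 s, ac. Each compound was retested at peak time with at least four doses and 12 mice per dose. The ED50 for prevention of tonic-extensor convulsion was calculated by Litchfield–Wilcoxon; 95% confidence limits are given.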

[9] = target: T1, GABA-A receptor; anion channel (Rattus norvegicus) (UniProt O09028+P15431+P18506+P18508+P19969+P20236+P23574+P23576+P28471+P28473+P30191+P62813+P63079+P63138+Q91ZM7+Q9ES14); assay: In vitro displacement of [3H]flunitrazepam binding from rat cortical membranes at 50 uM; type: cell membranes; settings: Membrane
Procedure, shortened: (§3)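 Rat cortical membranes (180 μg protein) were incubated with 2 nM [3H]flunitrazepam in 50 mM Tris-HCl pH 7.4 for 40 min at 4 °C, with test compound at 5×10^-5 M, in triplicate. Samples were filtered and washed three times with ice-cold buffer. Nonspecific binding was defined with 3 μM diazepam. Results are given as % of control, mean ± SEM.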

[10] = target: T1, GABA-A receptor; anion channel (Rattus norvegicus); assay: In vivo displacement of [3H]flunitrazepam binding to rat cortical membranes after 20 mg/kg ip dose; type: organism-based; set-up: dose 20 mg/kg; settings: Membrane, at 20 mg/kg
Procedure, shortened: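 Male Sprague-Dawley rats (100 g; five per group) received saline or compound at 20 mg/kg ip. After 30 min, [3H]flunitrazepam (100 μCi/kg) was given iv via the tail vein. Rats were killed 20 min later. Cortex was homogenized in 50 mM Tris-HCl pH 7.4, and the particulate fraction was filtered and rinsed. Results are given as % of saline control, mean ± SEM.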

[11] = target: T1, GABA-A receptor; anion channel (Rattus norvegicus); assay: In vitro displacement of [3H]flunitrazepam binding to cortical membranes at 5e-5M concentration; procedure, shortened: as §3
Mus musculus [12] = assay: Compound was tested for effective dose in mice by horizontal screen assay (administered orally); Ca 550; type: functional; settings: po; procedure, shortened: as §1
Mus musculus [13] = assay: Compound was tested for effective dose in mice by horizontal screen assay (administered orally); No effect at highest dose of 100 mg/kg; type: functional, organism-based; set-up: dose 100 mg/kg; procedure, shortened: as §1
Mus musculus [14] = assay: Effective dose in mice by pentylenetetrazole assay (administered subcutaneously); No effect at highest dose of 200 mg/kg
Mus musculus [15] = assay: Effective dose in mice by horizontal screen assay (administered orally); No effect at highest dose of 200 mg/kg

Compound	TPE (Mus musculus [2])	ED50 (Mus musculus [4])	ED50 (Mus musculus [5])	ED50 (Mus musculus [8])	also measured
O=C(Cn1ccnc1)c1ccc2c(c1)Cc1cc(Br)ccc1-2	2 h				ED50 (Mus musculus [1]): No effect; ED50 (Mus musculus [3]): No effect
CC(C(=O)c1ccc2c(c1)Cc1ccccc1-2)n1ccnc1 (stereo not drawn)	1.5 h	> 400 mg/kg	260 mg/kg		ST (Mus musculus [6]): 103 min
c1ccc2c(c1)Cc1cc(C3(Cn4ccnc4)OCCO3)ccc1-2	4 h	> 100 mg/kg			ED50 (Mus musculus [7]): No effect; ST (Mus musculus [6]): 88.7 min
CCc1nccn1CC(=O)c1ccc2c(c1)Cc1ccccc1-2	2 h	> 400 mg/kg	> 400 mg/kg	190 mg/kg	
Cc1cn(CC(=O)c2ccc3c(c2)Cc2ccccc2-3)cn1	1 h	> 400 mg/kg			ED50 (Mus musculus [3]): No effect
O=C(Cn1ccnc1)c1ccc2ccc3ccccc3c2c1	1 h	> 400 mg/kg	> 400 mg/kg	52 mg/kg	Binding [9]: 23%; Control [10]: 121%; Control [11]: 123%
O=C(OC(Cn1ccnc1)c1ccc2c(c1)Cc1ccccc1-2)c1ccccc1 (stereo not drawn)	1 h		> 400 mg/kg		ED50 (Mus musculus [1]): No effect
O=C(Cn1ccnc1)c1ccc2c(c1)CCc1ccccc1-2	2 h			60 mg/kg	ED50 (Mus musculus [12]): 550 mg/kg; ED50 (Mus musculus [3]): No effect
O=C(Cn1ccnc1)c1ccc2c(c1)-c1ccccc1CC2	1 h		> 400 mg/kg	71 mg/kg	ED50 (Mus musculus [1]): No effect
O=C(Cn1ccnc1)c1ccc2ccccc2c1 [NAFIMIDONE]	1 h		> 400 mg/kg	56 mg/kg	ED50 (Mus musculus [1]): inactive; ST (Mus musculus [6]): 59.1 min; Control [10]: 116%; Control [11]: 102%
c1ccc2cc(CCn3ccnc3)ccc2c1	1 h	> 200 mg/kg	> 200 mg/kg	51 mg/kg	
c1ccc2c(c1)Cc1cc(CCn3ccnc3)ccc1-2	2 h	> 100 mg/kg	> 200 mg/kg	17.8 mg/kg	
c1ccc2c(c1)Cc1cc(C3(Cn4ccnc4)OCCCO3)ccc1-2	1 h	> 400 mg/kg			ED50 (Mus musculus [3]): No effect
CCC(C(=O)c1ccc2c(c1)Cc1ccccc1-2)n1ccnc1 (stereo not drawn)	1 h		> 400 mg/kg		ED50 (Mus musculus [1]): No effect
OC(Cn1ccnc1)c1ccc(CCc2ccccc2)cc1 (stereo not drawn) [DENZIMOL]	1 h			12 mg/kg	ED50 (Mus musculus [13]): No effect; ST (Mus musculus [6]): 157.4 min
CC1(C)COC(Cn2ccnc2)(c2ccc3c(c2)Cc2ccccc2-3)OC1	2 h				ED50 (Mus musculus [14]): No effect; ED50 (Mus musculus [15]): No effect
CC1COC(Cn2ccnc2)(c2ccc3c(c2)Cc2ccccc2-3)O1 (stereo not drawn)	2 h	> 400 mg/kg	> 200 mg/kg		
O=C(CCn1ccnc1)c1ccc2c(c1)Cc1ccccc1-2	1 h	> 200 mg/kg	> 100 mg/kg		
CC1(C)c2ccccc2-c2ccc(C(=O)Cn3ccnc3)cc21	1 h	> 400 mg/kg	> 400 mg/kg		
